Tests used:
Format in all cases: functional
NCI-H460 [1] = experiment: Growth inhibition of human NCI-H460 cells after 48 hrs by sulforhodamine B assay; settings: NCI-H460, 48 h
Outline: (§1)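 NCI 60-human-tumor-cell-line panel, with compounds tested over a 5-log dose range. Values are taken from dose-response curves as log10 molar concentrations: GI50 is 50% net growth inhibition, TGI is total growth inhibition, and LC50 is 50% net cell death.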

LOX IMVI = experiment: Growth inhibition of human LOXIMVI cells after 48 hrs by sulforhodamine B assay; outline: as §1
HCT-15 = experiment: Growth inhibition of human HCT15 cells after 48 hrs by sulforhodamine B assay; settings: HCT-15, 48 h; outline: as §1
IGROV-1 = experiment: Growth inhibition of human IGROV1 cells after 48 hrs by sulforhodamine B assay; settings: IGROV-1, 48 h; outline: as §1
A498 = experiment: Growth inhibition of human A498 cells after 48 hrs by sulforhodamine B assay; settings: A498, 48 h; outline: as §1
PC-3 = experiment: Growth inhibition of human PC3 cells after 48 hrs by sulforhodamine B assay; settings: PC-3, 48 h; outline: as §1
MCF7 [2] = experiment: Anticancer activity against human MCF7 cells assessed as cell growth at 100 uM after 48 hrs by sulforhodamine B assay; settings: MCF7, 48 h, read-out: Activity
ACHN = experiment: Growth inhibition of human ACHN cells after 48 hrs by sulforhodamine B assay
KM12 = experiment: Growth inhibition of human KM12 cells after 48 hrs by sulforhodamine B assay; settings: KM12, 48 h; outline: as §1
SK-MEL-28 = experiment: Growth inhibition of human SK-MEL-28 cells after 48 hrs by sulforhodamine B assay; settings: SK-MEL-28, 48 h; outline: as §1
NCI-H460 [3] = experiment: Anticancer activity against human NCI-H460 cells assessed as cell growth at 100 uM after 48 hrs by sulforhodamine B assay; settings: NCI-H460, 48 h, read-out: Activity
NCI-H226 = experiment: Growth inhibition of human NCI-H226 cells after 48 hrs by sulforhodamine B assay; settings: NCI-H226, 48 h; outline: as §1
MOLT-4 = experiment: Growth inhibition of human MOLT4 cells after 48 hrs by sulforhodamine B assay; settings: MOLT-4, 48 h; outline: as §1
SN12C = experiment: Growth inhibition of human SN12C cells after 48 hrs by sulforhodamine B assay
Outline: (§2)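 Run in the NCI 60-human-tumour-cell-line panel, tested over a 5-log dose range. Dose–response curves gave three values per cell line, each as a log10 molar concentration: GI50 (50% inhibition of net cell growth), TGI (total inhibition of net growth) and LC50 (50% net cell death). The mean graph midpoint is the arithmetic mean over all lines, with insensitive lines entered at the highest concentration tested.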

SF-268 [4] = experiment: Anticancer activity against human SF268 cells assessed as cell growth at 100 uM after 48 hrs by sulforhodamine B assay; settings: SF-268, 48 h, read-out: Activity
UACC-62 = experiment: Growth inhibition of human UACC62 cells after 48 hrs by sulforhodamine B assay; settings: UACC-62, 48 h; outline: as §2
SR = experiment: Growth inhibition of human SR cells after 48 hrs by sulforhodamine B assay; outline: as §2
SK-MEL-5 = experiment: Growth inhibition of human SK-MEL-5 cells after 48 hrs by sulforhodamine B assay; settings: SK-MEL-5, 48 h; outline: as §1
RXF 393 = experiment: Growth inhibition of human RXF393 cells after 48 hrs by sulforhodamine B assay; settings: RXF 393, 48 h; outline: as §1
SF-539 = experiment: Growth inhibition of human SF539 cells after 48 hrs by sulforhodamine B assay; settings: SF-539, 48 h; outline: as §1
[5] = Growth inhibition of human Hs 578T cells after 48 hrs by sulforhodamine B assay; outline: as §1
DU-145 = experiment: Growth inhibition of human DU145 cells after 48 hrs by sulforhodamine B assay; settings: DU-145, 48 h; outline: as §1
CCRF-CEM = experiment: Growth inhibition of human CCRF-CEM cells after 48 hrs by sulforhodamine B assay; outline: as §1
SK-MEL-2 = experiment: Growth inhibition of human SK-MEL-2 cells after 48 hrs by sulforhodamine B assay; settings: SK-MEL-2, 48 h; outline: as §1
SF-268 [6] = experiment: Growth inhibition of human SF268 cells after 48 hrs by sulforhodamine B assay; settings: SF-268, 48 h; outline: as §1
Malme-3M = experiment: Growth inhibition of human MALME-3M cells after 48 hrs by sulforhodamine B assay; outline: as §1
EKVX = experiment: Growth inhibition of human EKVX cells after 48 hrs by sulforhodamine B assay; outline: as §1
MCF7 [7] = experiment: Growth inhibition of human MCF7 cells after 48 hrs by sulforhodamine B assay; settings: MCF7, 48 h; outline: as §1
[8] = read-out: pLC50 (the source's name) (converted)

Structure (SMILES): Nc1cc(N)c2nc(-c3ccccc3)c(Oc3ccc(Cl)c(Cl)c3)nc2c1
- GI50 (NCI-H460 [1]): 18.2 µM
- LC50 (50% net cell kill) (NCI-H460 [1]): > 100 µM
- TGI (NCI-H460 [1]; read-out: pTGI (converted)): 70.8 µM
- GI50 (LOX IMVI): 16.2 µM
- LC50 (LOX IMVI): 72.4 µM
- TGI (LOX IMVI; read-out: pTGI (converted)): 33.9 µM
- GI50 (HCT-15): 20 µM
- LC50 (HCT-15): > 100 µM
- TGI (HCT-15; read-out: pTGI (converted)): > 100 µM
- GI50 (IGROV-1): 11.5 µM
- CC50 (IGROV-1; [8]): 91.2 µM
- TGI (IGROV-1; read-out: pTGI (converted)): 32.4 µM
- GI50 (A498): 91.2 µM
- CC50 (A498; [8]): > 100 µM
- TGI (A498; read-out: pTGI (converted)): > 100 µM
- GI50 (PC-3): 3.02 µM
- CC50 (PC-3; [8]): > 100 µM
- TGI (PC-3; read-out: pTGI (converted)): 14.5 µM
- growth at 100 µM (MCF7 [2]): 2%
- GI50 (ACHN): 9.33 µM
- CC50 (ACHN; [8]): > 100 µM
- TGI (ACHN; read-out: pTGI (converted)): 47.9 µM
- GI50 (KM12): 6.31 µM
- LC50 (50% net cell kill) (KM12): > 100 µM
- TGI (KM12; read-out: pTGI (converted)): 39.8 µM
- GI50 (SK-MEL-28): 21.4 µM
- CC50 (SK-MEL-28; [8]): > 100 µM
- TGI (SK-MEL-28; read-out: pTGI (converted)): 64.6 µM
- growth at 100 µM (NCI-H460 [3]): 0%
- GI50 (NCI-H226): 15.1 µM
- LC50 (NCI-H226): > 100 µM
- TGI (NCI-H226; read-out: pTGI (converted)): 49 µM
- GI50 (MOLT-4): 6.31 µM
- LC50 (MOLT-4): > 100 µM
- TGI (MOLT-4; read-out: pTGI (converted)): > 100 µM
- GI50 (SN12C): 11.5 µM
- CC50 (SN12C; [8]): > 100 µM
- TGI (SN12C; read-out: pTGI (converted)): > 100 µM
- growth at 100 µM (SF-268 [4]): 0%
- GI50 (UACC-62): 16.2 µM
- CC50 (UACC-62; [8]): > 100 µM
- TGI (UACC-62; read-out: pTGI (converted)): 47.9 µM
- LC50 (concentration giving 50% net cell death) (SR): > 100 µM
- GI50 (SK-MEL-5): 9.77 µM
- CC50 (SK-MEL-5; [8]): 83.2 µM
- TGI (SK-MEL-5; read-out: pTGI (converted)): 28.8 µM
- GI50 (RXF 393): 6.03 µM
- CC50 (RXF 393; [8]): > 100 µM
- TGI (RXF 393; read-out: pTGI (converted)): 58.9 µM
- GI50 (SF-539): 13.5 µM
- LC50 (SF-539): 64.6 µM
- TGI (SF-539; read-out: pTGI (converted)): 29.5 µM
- GI50 [5]: 10.7 µM
- CC50 [5, 8]: > 100 µM
- TGI ([5]; read-out: pTGI (converted)): 33.9 µM
- GI50 (DU-145): 29.5 µM
- CC50 (DU-145; [8]): > 100 µM
- TGI (DU-145; read-out: pTGI (converted)): > 100 µM
- GI50 (CCRF-CEM): 2.95 µM
- LC50 (CCRF-CEM): > 100 µM
- TGI (CCRF-CEM; read-out: pTGI (converted)): > 100 µM
- GI50 (SK-MEL-2): 5.62 µM
- CC50 (SK-MEL-2; [8]): 89.1 µM
- TGI (SK-MEL-2; read-out: pTGI (converted)): 23.4 µM
- GI50 (SF-268 [6]): 17 µM
- LC50 (SF-268 [6]): > 100 µM
- TGI (SF-268 [6]; read-out: pTGI (converted)): 52.5 µM
- GI50 (Malme-3M): 15.8 µM
- CC50 (Malme-3M; [8]): 89.1 µM
- TGI (Malme-3M; read-out: pTGI (converted)): 37.2 µM
- GI50 (EKVX): 2.14 µM
- LC50 (50% net cell kill) (EKVX): 41.7 µM
- TGI (EKVX; read-out: pTGI (converted)): 8.32 µM
- GI50 (MCF7 [7]): 14.1 µM
- CC50 (MCF7 [7]; [8]): > 100 µM
- TGI (MCF7 [7]; read-out: pTGI (converted)): 70.8 µM
